# Bioassay records: PubChem, The Scripps Research Institute Molecular Screening Center
# Shown are actives, neighbours in structure and some others; about 2% of the full set was active somewhere.
# TDP2 inh: human TDP2 enzyme inhibitors, primary screen, biochemical, epi absorbance, recombinant enzyme. AID 720702, 2013. actives 0.34% (n = 370,000). Tyrosyl-DNA phosphodiesterase 2 (Homo sapiens), O95551. T5PNP hydrolysis, p-nitrophenol absorbance 415 nm. inhibition, % at 12.8 µM;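 active = inhibition above the mean of all tested compounds plus 3 SD, set per campaign, cut at about 25% in these data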
#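 Material: recombinant human TDP2; quantity: TDP2 enzyme at 120 nM final; medium: Tris-HCl pH 7.5 with MgCl2; compound: single concentration, 12.8 µM nominal, with 1% DMSO; incubation: 2 h enzyme incubation at 37 °C; signal: epi absorbance; measure: percent inhibition; benchmarks: high control without enzyme, low control DMSO plus TDP2; repeats: singlicate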
# UHRF1 MBD2 ctr: UHRF1 methylated DNA binding inhibitors, primary screen, counter-screen for MBD2 inhibitor project, biochemical, TR-FRET, human UHRF1, single concentration; actives 0.75% (n = 370,000); inhibition, % at 4.4 µM; AID 687016, 2013; E3 ubiquitin-protein ligase UHRF1 (Homo sapiens), Q96T88; UHRF1 binding to methylated oligo; in the data active = inhibition above about 21%;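 note: UHRF1 SRA domain binding a hemimethylated CpG hairpin DNA probe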
# LEDGF integ inh: blockers of LEDGF/p75-dependent integrase strand transfer – biochemical, TR-FRET, high throughput, primary screen; HIV-1 integrase (with human LEDGF/p75); TR-FRET IN-LEDGF/p75 DNA integration, Eu/Cy5; inhibition, % at 3.7 µM; actives 0.64% (n = 370,000);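 active = inhibition above the screen-wide mean plus 3 SD, cut at about 13% in these data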;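 note: signal is the Cy5 over europium emission ratio at 671 and 618 nm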
# ARFGAP1 inhibitor: inhibitors of rat ARFGAP1 GAP activity, primary screen, biochemical, fluorescence polarization, GDP tracer. AID 651572, 2012. inhibition, % at 16.5 µM. ADP-ribosylation factor GTPase-activating protein 1 (Rattus norvegicus), Q62848. actives 0.26% (n = 360,000). Arfgap1-stimulated ARF1 GTP hydrolysis, GDP FP detection;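 active = inhibition above a per-plate limit, mean inhibition of low control wells plus 3 SD, cut at about 25% in these data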
# Target sequence (Q62848 1-136 limits assumed): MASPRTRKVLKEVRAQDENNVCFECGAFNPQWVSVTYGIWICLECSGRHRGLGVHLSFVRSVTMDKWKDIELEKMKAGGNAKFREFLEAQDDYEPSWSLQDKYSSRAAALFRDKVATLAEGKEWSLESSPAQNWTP
#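 system = rat Arfgap1 catalytic domain, aa 1-136 | technique = FP, GDP Alexa 633 tracer displaced from anti-GDP antibody, 620/688 nm | compound = one concentration, 16.5 µM, DMSO 1.26% | medium = HEPES-based buffer, pH 7.5 | timing = compound-enzyme preincubation 20 min, reaction 120 min, detection 60 min, 25 °C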
# MBD2 DNA inh: inhibitors of MBD2 binding to methylated DNA, primary screen, biochemical, TR-FRET, DNA-binding domain, human | inhibition, % at 4.4 µM | actives 0.31% (n = 370,000) | MBD2 binding to methylated oligonucleotide | Methyl-CpG-binding domain protein 2 (Homo sapiens), Q9UBB5 | AID 686964, 2013; in the data active = inhibition above about 13%
# Target sequence (Q9UBB5 whole entry, looked up, the tested form may be a part): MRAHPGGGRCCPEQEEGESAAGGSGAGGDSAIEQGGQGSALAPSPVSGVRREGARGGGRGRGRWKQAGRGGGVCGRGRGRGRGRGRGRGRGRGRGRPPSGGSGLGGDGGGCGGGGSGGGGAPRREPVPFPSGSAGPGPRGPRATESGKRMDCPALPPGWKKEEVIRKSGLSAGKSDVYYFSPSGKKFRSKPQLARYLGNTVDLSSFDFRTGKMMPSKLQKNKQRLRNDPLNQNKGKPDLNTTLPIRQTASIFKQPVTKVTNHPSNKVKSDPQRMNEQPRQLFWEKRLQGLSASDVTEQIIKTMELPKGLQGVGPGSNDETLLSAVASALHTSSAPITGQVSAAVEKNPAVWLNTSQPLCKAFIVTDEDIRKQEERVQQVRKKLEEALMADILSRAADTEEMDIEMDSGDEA
# ASAP1 inh: inhibitors of human ASAP1 ArfGAP activity, primary screen, biochemical, fluorescence polarization; inhibition, % at 16.5 µM; ASAP1-stimulated ARF1 GTP hydrolysis, GDP FP detection; actives 0.19% (n = 360,000); in the data active = inhibition above about 25%
# A number is an active result; 0 = inactive; - = not tested or not shown.
SMILES,TDP2 inh,UHRF1 MBD2 ctr,LEDGF integ inh,ARFGAP1 inhibitor,MBD2 DNA inh,ASAP1 inh
CCn1c2ccccc2c2cc(NC(C)=O)ccc21,0,0,0,0,0,0
O=C(NCC(c1ccccc1)c1ccccc1)[C@H](Cc1c[nH]c2ccccc12)NC1(C(=O)NC2CCCCC2)CCCC1,0,0,0,-,0,-
CCCOC(=O)C1=C(C)N(C)C(=O)NC1c1cc2c(cc1[N+](=O)[O-])OCO2 (centres undefined),0,0,0,0,0,0
CCN1/C(=C/c2ccc3cc(C)ccc3[n+]2C)Sc2ccc3sccc3c21,0,40.8,0,0,0,0
Cc1ccc(N2C(=O)[C@@H]3[C@H](C2=O)C2c4ccccc4C=CN2[C@@H]3C(=O)c2ccco2)c(C)c1 (some centres undefined),26.4,0,0,0,0,0
Cc1ccc(CN(Cc2cc3cc4c(cc3[nH]c2=O)OCCO4)Cc2nnnn2Cc2ccco2)cc1,0,0,17.2,0,0,0
COC(=O)c1c(C)nc2ccccc2c1-c1ccccc1,0,0,0,0,0,0
O=C(CCN1C(=O)C2C3C=CC(C3)C2C1=O)NCc1cccnc1 (centres undefined),0,22.0,0,0,0,0
O=S(=O)(Nc1ccc(Cl)cc1NS(=O)(=O)c1ccccc1)c1ccccc1,0,0,0,0,0,0
O=C(c1cccc(-n2cccc2)c1)N1CCN(S(=O)(=O)c2ccccc2)CC1,0,55.8,0,0,27.5,0
CCC(=O)Nc1nc(CC(=O)Nc2ccccc2OC)cs1,0,0,0,0,0,0
CCOc1cc(C2C(C#N)=C(N)Oc3n[nH]c(CC)c32)ccc1OCCN1CCOCC1 (centres undefined),0,22.0,0,0,0,0
CCCCNC(=O)C1CCCN1C(=O)NCc1ccccc1OC (centres undefined),0,0,0,-,0,-
Cc1cc(-c2nc3ncccc3o2)ccc1NC(=O)c1ccc([N+](=O)[O-])o1,0,0,0,0,0,0
COc1ccc(/C=C/C(=O)O)cc1S(=O)(=O)NCc1ccccc1,0,0,87.7,0,0,0
Nc1ncnc(Nc2ccc(F)cc2)n1,0,0,0,0,0,0
CCCCCN1CCCCC(NC(=O)c2ccccc2C)C1=O (centres undefined),0,0,0,-,0,-
S=C(N/N=C/c1ccc2ncccc2c1)Nc1ccccc1,0,32.4,0,0,0,0
CCCC#Cc1ccc2c(c1)O[C@@H](CN(C)Cc1ccc3c(c1)OCO3)[C@H](C)CN([C@@H](C)CO)S2(=O)=O,0,21,0,0,0,0
CN(C)c1ccc(-c2[nH][nH]c(=O)c2NC(=O)c2ccccn2)cc1,87.0,0,0,0,14.8,0
CN(CCC#N)C(=O)COC(=O)c1c2c(nc3ccccc13)/C(=C/c1ccco1)CC2,0,86.3,78.8,0,63.6,0
O=S1(=O)c2ccc(N3CC[C@H](O)C3)cc2O[C@@H]2CCN1C2,0,0,0,-,0,-
CC1CCC2(CCC(=O)N2CCCOC(=O)Nc2cccc(C(F)(F)F)c2)CC1 (centres undefined),0,0,0,-,0,-
Cc1ccc(-c2cn3cccnc3n2)cc1,0,0,0,0,0,0
CCN(C(=O)[C@@H]1CC(=O)O[C@@H]1c1ccccc1)c1ccccc1,0,0,0,-,0,-
SMILES,TDP2 inh,UHRF1 MBD2 ctr,LEDGF integ inh,ARFGAP1 inhibitor,MBD2 DNA inh,ASAP1 inh
CCCC[C@H]1C2CC(OC(=O)Nc3cccc(C(F)(F)F)c3)C(C2)[C@H]2CCCCN21 (some centres undefined),0,0,0,-,0,-
CC(=O)CC[C@H]1CC[C@]2(CCCN(C(=O)C3CCCC3)C2)O1,0,0,0,-,0,-
O=C(c1cccc(S(=O)(=O)N2CCOCC2)c1)N1CCCCCC1,0,39.8,0,0,0,0
CCN(CC)C(=O)CC[C@H]1CC[C@]2(CCCN(S(C)(=O)=O)C2)O1,0,0,0,-,0,-
CCOc1ccc(N2CC(C(=O)N3CCCC3)CC2=O)cc1 (centres undefined),0,0,0,0,0,0
CCCn1c(SCC(=O)c2cc(C)n(-c3ccc4c(c3)OCO4)c2C)n[nH]c1=O,0,0,0,0,0,0
CN1OC[C@@H]2CN(C(=O)CCc3ccccc3)[C@H](c3ccccc3Br)C[C@@H]21,0,77.0,0,0,0,0
O=C1Nc2ccccc2Nc2ccccc21,0,23,0,0,0,0
CCn1c2ccccc2c2cc(NC(=O)C(=O)N3CCOCC3)ccc21,0,23,0,0,0,0
O=C(Nc1ccc(N2CCN(c3ccc(O)cc3)CC2)cc1)Oc1ccccc1,0,0,0,0,0,0
CN(C)CCNC(=O)c1cccc2nc3c(ccc4ccccc43)nc12,0,0,0,0,31,0
CC(=O)c1ccc(OCc2cn(CC(=O)c3ccc(O)cc3)nn2)cc1,0,21,0,0,0,0
O=C(C1CCCN1S(=O)(=O)c1ccc(Cl)s1)N1CCc2ccccc2C1 (centres undefined),0,0,0,-,0,-
Cn1nc(-c2ccccc2)c(CN2CCN(c3ncccn3)CC2)c1Cl,0,34,0,0,0,0
COc1ccc(NC(=O)CN(C)CC(=O)Nc2cccc(C(C)=O)c2)cc1,0,0,0,0,0,0
COC(=O)[C@]12C[C@H](CC(=O)NCc3cccc4ccccc34)C(=O)N(Cc3cccc4ccccc34)C1=C[C@H](C(C)C)O[C@@H]2C1CC1,0,0,0,-,0,-
O=C(O)CSc1cc(NS(=O)(=O)c2ccc(Cl)cc2)c2ccccc2c1O,63,0,0,0,0,0
O=C(NCCc1c[nH]c2ccccc12)OCc1cn(Cc2ccccc2F)nn1,0,0,0,-,0,-
CCOc1ccc(-n2nnc3c(=O)n(C/C=C/c4ccccc4)cnc32)cc1,0,22.7,0,0,0,0
CCC1Nc2ncnc(N3CCCCC3)c2N(Cc2ccc(Br)cc2)C1=O (centres undefined),0,0,0,0,0,0
CN1CCN(C(=O)/C(=C/c2ccccc2Cl)NC(=O)c2ccccc2)CC1,0,0,45.1,0,0,0
O=C(CCN=C1NS(=O)(=O)c2ccccc21)OCC(=O)c1ccccc1,0,32,0,0,0,0
